Test results as given in publication PMC5010991 (Molecular cancer therapeutics, 2016).

Tests used:
T98G cells [1] = experiment: Cell number using WST-1; type: cell-based, human; conditions: for reduction of cell number: T98G, 10 µM, WST-1
Summary of the method: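 T98G cells (ATCC, STR-authenticated, under 6 months in culture) grown in DMEM or RPMI with 10% FBS, 100 U/mL penicillin and 100 µg/mL streptomycin at 37°C, 5% CO2. Cells exposed to test compound at 10 µM, with nocodazole or paclitaxel (10 µM each) run in parallel. Cell number followed over 72 hrs by WST-1 per kit protocol. Mean ± SEM of at least 3 independent experiments.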

bovine brain tubulin = experiment: Cell-free MT assembly assay with purified tubulin; type: biochemical
T98G cells [2] = experiment: Live cell imaging of EB3-GFP on assembling MTs; type: cell-based, human; conditions: nocodazole 1 µM, by 15 min
Summary of the method: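 T98G cells transfected with EB3-GFP and RFP-CenpB to mark growing MT plus ends and centromeres. Treated with test compound (0.5 or 3 µM) or nocodazole (1 µM). Movies of 30 sec at 500 ms intervals were taken on a deconvolution microscope starting 10 min after drug addition. Images were deconvolved, and MT assembly rates were tracked in interphase cells.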

[3] = tested on: MDA-MB-231 breast cancer cells; experiment: Viability of positive-control breast cancer cells; type: cell-based; conditions: MDA-MB-231, by 72 hrs

Compound	reduction of cell number (T98G cells [1]; 12 hrs)	reduction of cell number (T98G cells [1]; 72 hrs)	level of free tubulin (bovine brain tubulin)	assembling MTs in live cells (T98G cells [2])	viability [3]	effect of caspase-3 inhibition on the antineoplastic action of ST-11 (T98G cells [1]; Z-DEVD-FMK 10 µM, 15 min preincubation, ST-11 10 µM)
COC(=O)Nc1nc2ccc(C(=O)c3cccs3)cc2[nH]1 [nocodazole]	10–15%	34%	triggered an increase the free tubulin	abolished all assembling MTs	–	–
CC(=O)O[C@H]1C(=O)[C@@]2(C)[C@H]([C@H](OC(=O)c3ccccc3)[C@]3(O)C[C@H](OC(=O)[C@H](O)[C@@H](NC(=O)c4ccccc4)c4ccccc4)C(C)=C1C3(C)C)[C@]1(OC(C)=O)CO[C@@H]1C[C@@H]2O [paclitaxel]	10–15%	inactive	decrease in free tubulin levels	–	reduced the viability	–
Z-DEVD-FMK	–	–	–	–	–	blocked the antineoplastic action of ST-11
